Active and inactive are the calls of the source. The calls are words filed in the database; no cut-off is given here.
Tests used:
[1] = test system: Nc1ccn([C@@H]2O[C@H](COP(=O)(O)OP(=O)(O)OP(=O)(O)O)[C@@H](O)[C@H]2O)c(=O)n1; assay: (§1) Activity of HCV NS5B RNA polymerase S282T assessed as incorporation of 32P-UMP into RNA; details: Hepacivirus hominis
Summary of the method: (§2)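 Steady-state assay with purified 21-aa C-terminally truncated HCV NS5B (S282T) on minus-IRES RNA template. Conditions: 50 mM HEPES pH 7.5, 1 mM MgCl2, 0.75 mM MnCl2, 2 mM DTT, [α-32P]UTP tracer, 27°C. One NTP varied, other three held at saturating levels. Rates came from product time courses; products were dot-blotted on Hybond N+ and counted by scintillation.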

[2] = test system: Nc1nc2c(c(=O)[nH]1)NCN2[C@@H]1O[C@H](COP(=O)(O)OP(=O)(O)OP(=O)(O)O)[C@@H](O)[C@H]1O; assay: as §1; details: Hepacivirus hominis; summary of the method: as §2
[3] = test system: Nc1ncnc2c1ncn2[C@@H]1O[C@H](COP(=O)(O)OP(=O)(O)OP(=O)(O)O)[C@@H](O)[C@H]1O; assay: as §1; details: Hepacivirus hominis; summary of the method: as §2
[4] = test system: O=c1ccn([C@@H]2O[C@H](COP(=O)(O)OP(=O)(O)OP(=O)(O)O)[C@@H](O)[C@H]2O)c(=O)[nH]1; assay: as §1; details: Hepacivirus hominis; summary of the method: as §2
[5] = test system: Hepacivirus hominis; assay: Inhibition of HCV NS5B RNA polymerase S282T mutant assessed as incorporation of 32P-UMP into RNA
Summary of the method: (§3)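 Purified 21-aa C-terminally truncated NS5B (S282T; wild type for comparison) on minus-IRES template, run in 50 mM HEPES pH 7.5 with 1 mM MgCl2, 0.75 mM MnCl2, 2 mM DTT and [α-32P]UTP at 27°C. Natural substrate and inhibitor were both varied against fixed remaining NTPs (UTP 10 μM, others 100 μM). Product was membrane-captured and counted. Ki was obtained by fitting a competitive inhibition equation.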

[6] = test system: Hepacivirus hominis; assay: Inhibition of HCV NS5B RNA polymerase assessed as incorporation of 32P-UMP into RNA
Summary of the method: (§4)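 Steady-state Ki against truncated NS5B (wild-type and S282T) on minus IRES template, 27°C, HEPES pH 7.5 with Mg2+/Mn2+/DTT and [α-32P]UTP. For ATP analog, UTP 10, GTP and CTP 100 μM, ATP and inhibitor varied. For CTP analogs, UTP 10, ATP and GTP 100 μM, CTP and inhibitor varied. Membrane-bound product counted, rates fit to competitive inhibition.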

[7] = test system: Hepacivirus hominis; assay: Ratio of Ki to Km for HCV NS5B RNA polymerase; summary of the method: as §4
[8] = test system: RNA-directed RNA polymerase (Hepacivirus hominis), O39930 [S282T]; assay: Ratio of Ki to Km for HCV NS5B RNA polymerase S282T mutant; summary of the method: as §3
[9] = test system: Hepacivirus hominis; assay: Ratio of Ki/Km of HCV NS5B RNA polymerase S282T mutant to Ki/Km of HCV NS5B RNA polymerase; summary of the method: as §3
[10] = test system: HepG2; assay: Ratio of Kcat to Km for NDPK activity expressed in HepG2 cells; format: cell-based; details: Homo sapiens
Summary of the method: (§5)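 Human NDPK cloned from HepG2 cells, 216 nM, 37°C, with 1 mM ATP in Tris-HCl pH 7.5 coupled to pyruvate kinase/lactate dehydrogenase. NADH oxidation read at 340 nm. Diphosphate substrate concentration varied, Km and kcat as mean ± SD.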

[11] = test system: HepG2; assay: Activity of human NDPK expressed in HepG2 cells assessed as phosphorylation by coupled enzyme assay; format: cell-based; summary of the method: as §5
[12] = test system: C[C@@H]1[C@H](O)[C@@H](CO)O[C@H]1n1ccc(N)nc1=O; details: Homo sapiens; HepG2
[13] = test system: C[C@@]1(F)[C@H](O)[C@@H](CO)O[C@H]1n1ccc(N)nc1=O; details: Homo sapiens; HepG2
[14] = test system: C[C@@]1(O)[C@H](O)[C@@H](CO)O[C@H]1n1ccc(N)nc1=O; details: Homo sapiens; HepG2
[15] = test system: Nc1ccn([C@@H]2O[C@H](CO)[C@@H](O)C2(F)F)c(=O)n1; details: Homo sapiens; HepG2
[16] = test system: Nc1ccn([C@@H]2O[C@H](CO)[C@@H](O)[C@H]2F)c(=O)n1; details: Homo sapiens; HepG2
[17] = test system: C[C@@H]1[C@H](O)[C@@H](CO)O[C@H]1n1ccc(N)nc1=O; details: Homo sapiens; HepG2; remark: listed apart in the source
[18] = test system: C[C@@]1(F)[C@H](O)[C@@H](CO)O[C@H]1n1ccc(N)nc1=O; details: Homo sapiens; HepG2; remark: listed apart in the source
[19] = test system: C[C@@]1(O)[C@H](O)[C@@H](CO)O[C@H]1n1ccc(N)nc1=O; details: Homo sapiens; HepG2; remark: listed apart in the source
[20] = test system: Nc1ccn([C@@H]2O[C@H](CO)[C@@H](O)C2(F)F)c(=O)n1; details: Homo sapiens; HepG2; remark: listed apart in the source
[21] = test system: Nc1ccn([C@@H]2O[C@H](CO)[C@@H](O)[C@H]2F)c(=O)n1; details: Homo sapiens; HepG2; remark: listed apart in the source
[22] = biological target: T1, Uridine-cytidine kinase 1 (Homo sapiens) (UniProt Q9HA47); assay: Ratio of Kcat to Km for UCK1 activity expressed in Huh7 cells; format: cell-based; details: Huh-7
T1 sequence (whole entry): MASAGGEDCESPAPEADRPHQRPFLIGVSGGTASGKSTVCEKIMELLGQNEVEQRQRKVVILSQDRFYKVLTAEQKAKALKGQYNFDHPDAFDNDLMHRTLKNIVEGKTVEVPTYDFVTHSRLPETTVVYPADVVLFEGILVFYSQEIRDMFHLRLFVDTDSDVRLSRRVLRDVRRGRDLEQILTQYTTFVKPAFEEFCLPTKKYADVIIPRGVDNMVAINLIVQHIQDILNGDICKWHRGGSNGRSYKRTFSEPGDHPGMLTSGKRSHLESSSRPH
Summary of the method: (§6)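 His-tagged human UCK-1 cloned from Huh-7 cells, assayed at 25°C by pyruvate kinase/lactate dehydrogenase coupling, NADH oxidation at 340 nm. Buffer 64 mM Tris-HCl pH 7.5, 1 mM ATP, Mg2+, phosphoenolpyruvate. Enzyme 41 nM, or 410 nM for 2′-C-methyl cytidines. Substrate concentration varied. Steady-state parameters reported as mean ± SD.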

[23] = biological target: T1, Uridine-cytidine kinase 1 (Homo sapiens); assay: Activity of human UCK1 expressed in Huh7 cells assessed as phosphorylation by coupled enzyme assay; format: cell-based; details: Huh-7; summary of the method: as §6
[24] = test system: Hepacivirus hominis; assay: Ratio of Kcat to Km for HCV NS5B RNA polymerase S282T mutant; summary of the method: as §2
[25] = test system: Hepacivirus hominis; assay: Ratio of Kcat to Km for HCV NS5B RNA polymerase
Summary of the method: (§7)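 Recombinant C-terminal 21-aa truncated HCV NS5B on minus IRES RNA template, 50 mM HEPES pH 7.5, 1 mM MgCl2, 0.75 mM MnCl2, 2 mM DTT, [α-32P]UTP, 27°C. One NTP varied, other three fixed at saturating levels. Aliquots quenched with EDTA/NaCl/citrate, product retained on Hybond N+ membrane, counted by scintillation. Rates from time-course slopes, fit for steady-state parameters.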

[26] = test system: Hepacivirus hominis; assay: Activity of HCV NS5B RNA polymerase assessed as incorporation of 32P-UMP into RNA; summary of the method: as §7
[27] = biological target: T1, Uridine-cytidine kinase 1 (Homo sapiens); assay: Activity of human UCK1 expressed in Huh7 cells assessed as phosphorylation up to 3 mM by coupled enzyme assay; format: cell-based; details: Huh-7; summary of the method: as §6
[28] = biological target: T1, Uridine-cytidine kinase 1 (Homo sapiens); assay: Ratio of Kcat to Km for UCK1 activity expressed in Huh7 cells up to 3 mM; format: cell-based; details: Huh-7; summary of the method: as §6
[29] = biological target: T1, Uridine-cytidine kinase 1 (Homo sapiens); assay: Activity of human UCK1 expressed in Huh7 cells assessed as phosphorylation up to 1 mM by coupled enzyme assay; format: cell-based; details: Huh-7; summary of the method: as §6
[30] = biological target: T1, Uridine-cytidine kinase 1 (Homo sapiens); assay: Ratio of Kcat to Km for UCK1 activity expressed in Huh7 cells up to 1 mM; format: cell-based; details: Huh-7; summary of the method: as §6

Chain of Deoxycytidine kinase (Homo sapiens), P27707 (P27707 whole entry): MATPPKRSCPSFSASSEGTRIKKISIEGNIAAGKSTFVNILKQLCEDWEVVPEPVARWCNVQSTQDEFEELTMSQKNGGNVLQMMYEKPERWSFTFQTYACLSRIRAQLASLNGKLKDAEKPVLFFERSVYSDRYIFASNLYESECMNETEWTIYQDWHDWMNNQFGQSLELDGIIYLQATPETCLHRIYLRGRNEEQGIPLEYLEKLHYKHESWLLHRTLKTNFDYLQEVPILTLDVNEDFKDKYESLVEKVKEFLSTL

RNA-directed RNA polymerase (Hepacivirus hominis), O39930 S282T
Km [1]: 2.7 µM | kcat [1]: 0.000214 s⁻¹ | Km [2]: 5 µM | kcat [2]: 0.000198 s⁻¹ | Km [3]: 0.26 µM | kcat [3]: 0.000167 s⁻¹ | Km [4]: 0.18 µM | kcat [4]: 0.000125 s⁻¹

C[C@@]1(O)[C@H](O)[C@@H](COP(=O)(O)OP(=O)(O)OP(=O)(O)O)O[C@H]1n1ccc(N)nc1=O
Km [5]: 2.7 µM | Km [6]: 13.7 µM | Ki/Km [7]: 0.12 | Ki/Km [8]: 1.4 | Ratio [9]: 12

C[C@@]1(F)[C@H](O)[C@@H](COP(=O)(O)OP(=O)(O)O)O[C@H]1n1ccc(N)nc1=O
kcat/Km [10]: 15000 M⁻¹ s⁻¹ | Km [11]: 1380 µM | kcat [11]: 21 s⁻¹

Nc1ccn([C@@H]2O[C@H](COP(=O)(O)OP(=O)(O)O)[C@@H](O)[C@H]2O)c(=O)n1
kcat/Km [10]: 600000 M⁻¹ s⁻¹ | Km [11]: 307 µM | kcat [11]: 183 s⁻¹

C[C@@]1(O)[C@H](O)[C@@H](COP(=O)(O)OP(=O)(O)OP(=O)(O)O)O[C@H]1n1cnc2c(N)ncnc21
Km [5]: 0.26 µM | Km [6]: 2.7 µM | Ki/Km [7]: 0.56 | Ki/Km [8]: 84 | Ratio [9]: 150

Deoxycytidine kinase (Homo sapiens), P27707
kcat/Km [12]: 1000 M⁻¹ s⁻¹ | kcat/Km [13]: 190 M⁻¹ s⁻¹ | kcat/Km [14]: 12 M⁻¹ s⁻¹ | kcat/Km [15]: 27000 M⁻¹ s⁻¹ | kcat/Km [16]: 11000 M⁻¹ s⁻¹ | Km [17]: 46.2 µM | kcat [17]: 0.048 s⁻¹ | Km [18]: 81.2 µM | kcat [18]: 0.016 s⁻¹ | Km [19]: 914 µM | kcat [19]: 0.011 s⁻¹ | Km [20]: 1.4 µM | kcat [20]: 0.038 s⁻¹ | Km [21]: 4.7 µM | kcat [21]: 0.05 s⁻¹

C[C@@]1(O)[C@H](O)[C@@H](CO)O[C@H]1n1ccc(N)nc1=O
Activity [22]: inactive | Activity [23]: inactive

Nc1ccn([C@@H]2O[C@H](COP(=O)(O)OP(=O)(O)OP(=O)(O)O)[C@@H](O)[C@H]2O)c(=O)n1
kcat/Km [24]: 1.32 M⁻¹ s⁻¹ | kcat/Km [25]: 1.83 M⁻¹ s⁻¹ | Km [26]: 13.7 µM | kcat [26]: 2.53e-05 s⁻¹

O=c1ccn([C@@H]2O[C@H](COP(=O)(O)OP(=O)(O)OP(=O)(O)O)[C@@H](O)[C@H]2O)c(=O)[nH]1
kcat/Km [24]: 11.5 M⁻¹ s⁻¹ | kcat/Km [25]: 53.3 M⁻¹ s⁻¹ | Km [26]: 0.4 µM | kcat [26]: 2.13e-05 s⁻¹

C[C@@]1(F)[C@H](O)[C@@H](CO)O[C@H]1n1ccc(N)nc1=O
Activity [22]: inactive | Activity [23]: inactive | Activity [27]: inactive | Activity [28]: inactive

Nc1ncnc2c1ncn2[C@@H]1O[C@H](COP(=O)(O)OP(=O)(O)OP(=O)(O)O)[C@@H](O)[C@H]1O
kcat/Km [24]: 10.7 M⁻¹ s⁻¹ | kcat/Km [25]: 12.3 M⁻¹ s⁻¹ | Km [26]: 2.7 µM | kcat [26]: 3.33e-05 s⁻¹

C[C@@]1(F)[C@H](O)[C@@H](COP(=O)(O)OP(=O)(O)OP(=O)(O)O)O[C@H]1n1ccc(N)nc1=O
Km [5]: 2.7 µM | Km [6]: 13.7 µM | Ki/Km [7]: 0.31 | Ki/Km [8]: 0.93 | Ratio [9]: 3

Nc1ccn([C@H]2C[C@H](O)[C@@H](CO)O2)c(=O)n1
Activity [22]: inactive | Activity [23]: inactive | Activity [29]: inactive | Activity [30]: inactive

From ChEMBL document CHEMBL1142170, “Mechanism of activation of beta-D-2'-deoxy-2'-fluoro-2'-c-methylcytidine and inhibition of hepatitis C virus NS5B RNA polymerase” (Antimicrob Agents Chemother, 2007)
